Activity calls are given as the source filed them. No cut-off for these calls is given here.
How the values were obtained:
MGC-803 [1] = test: Antitumor activity against human MGC-803 cells xenografted in BALB/C nude mouse assessed as tumor growth inhibition at 10 mg/kg, ip administered every 2 days and measured 3 times per week for 16 days; format: functional; design: scale not given: the % may be the effect or the level left; conditions: time 16 day
How it was run: (§1)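 Male BALB/c nude mice, 6 weeks old, given 5×10^6 MGC-803 cells s.c. in the flank. When tumors reached about 80 mm3, mice were randomized (n = 6/group) and dosed i.p. every 2 days. Vehicle was 5% DMSO in saline. Drug solutions were 1.0 or 2.0 mg/mL (DMSO/saline). Tumor length and width plus body weight were measured three times weekly; volume = lw²/2. Mean ± SD.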

MGC-803 [2] = test: Antitumor activity against human MGC-803 cells xenografted in BALB/C nude mouse assessed as tumor growth inhibition at 10 mg/kg, ip administered every 2 days and measured 3 times per week; format: functional, organism-based; conditions: time 2.0 day; how it was run: as §1
Mus musculus = test: Toxicity against BALB/c nude mouse xenografted with human MGC-803 cells assessed as body weight at 10 mg/kg, ip administered every 2 days and measured 3 times per week for 16 days; format: organism-based; conditions: in vivo, 384 h, time 16 day
How it was run: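 Male BALB/c nude mice, 6 weeks old, received 5×10^6 MGC-803 cells subcutaneously in the flank. At about 80 mm3, mice were randomized (n = 6/group). They were dosed i.p. every 2 days with vehicle (5% DMSO in saline, v/v) or drug in DMSO/saline at 1.0 or 2.0 mg/mL. Body weight was recorded three times weekly; mean ± SD.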

T-24 = test: Cytotoxicity against human T-24 cells […] assessed as reduction in cell viability preincubated for 48 hrs and measured after 4 hrs by MTT assay; format: functional, cell-based
DU-145 = test: Cytotoxicity against human DU145 cells expressing mutant type p53 assessed as reduction in cell viability preincubated for 48 hrs and measured after 4 hrs by MTT assay; format: functional, cell-based
How it was run: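 MTT assay. Cells grown in DMEM (T24, MGC-803, A549, HL-7702), RPMI-1640 (DU145) or DMEM-F12 (PC-3), each with 10% FBS. Exposed to 1.25–20 µM in medium with 1% DMSO for 48 h, then MTT for 4 h. Formazan dissolved in DMSO and read at 570 nm. Five wells per concentration; means ± SD of independent repeats.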

MGC-803 [3] = test: Cytotoxicity against human MGC-803 cells expressing mutant type p53 assessed as reduction in cell viability preincubated for 48 hrs and measured after 4 hrs by MTT assay; format: functional, cell-based
L02 = test: Cytotoxicity against human HL-7702 cells expressing wild type p53 assessed as reduction in cell viability preincubated for 48 hrs and measured after 4 hrs by MTT assay; format: functional, cell-based
PC-3 = test: Cytotoxicity against human PC-3 cells assessed as reduction in cell viability preincubated for 48 hrs and measured after 4 hrs by MTT assay; format: functional, cell-based
A549 = test: Cytotoxicity against human A549 cells expressing wild type p53 assessed as reduction in cell viability preincubated for 48 hrs and measured after 4 hrs by MTT assay; format: functional, cell-based
MGC-803 [4] = test: Induction of apoptosis in human MGC-803 cells assessed as decrease in Bcl-2 expression at 5 uM measured after 24 hrs by Western blot analysis; format: functional, cell-based
How it was run: (§2)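 MGC-803 cells (2×10^6) plated overnight, then treated for 24 h at 0.5, 1.0 or 2.5 µM (test agent) or 5.0 µM (comparator). Whole-cell lysates separated by SDS-PAGE, transferred to PVDF and probed with primary antibodies. AP-linked anti-rabbit IgG, ECL detection, β-actin loading control. Representative of three experiments.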

PLC-PRF-5 = test: Antitumor activity against human PLC/PRF/5 cells xenografted in mouse assessed as tumor growth inhibition at 30 mg/kg; format: functional; conditions: read-out: TGI
MGC-803 [5] = test: Induction of apoptosis in human MGC-803 cells assessed as increase in Bim expression at 5 uM measured after 24 hrs by Western blot analysis; format: functional, cell-based
How it was run: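 MGC-803 cells (2×10^6) cultured overnight, then exposed 24 h to 0.5, 1.0 or 2.5 μM, or 5.0 μM for the reference agent. Lysates were resolved by SDS-PAGE, transferred to PVDF and probed with primary antibodies. Detection used AP-linked anti-rabbit IgG and ECL. β-actin served as loading control.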

MGC-803 [6] = test: Induction of apoptosis in human MGC-803 cells assessed as increase in Bax expression at 5 uM measured after 24 hrs by Western blot analysis; format: functional, cell-based; how it was run: as §2
MGC-803 [7] = test: Induction of apoptosis in human MGC-803 cells assessed as decrease in Bcl-xL expression at 5 uM measured after 24 hrs by Western blot analysis; format: functional, cell-based; how it was run: as §2
MGC-803 [8] = test: Induction of apoptosis in human MGC-803 cells assessed as decrease in Bak expression at 5 uM measured after 24 hrs by Western blot analysis; format: functional, cell-based; how it was run: as §2

Compound	Activity (MGC-803 [1]) [%]	Activity (MGC-803 [2])	Activity (Mus musculus)	IC50 (T-24) [µM]	IC50 (DU-145) [µM]	IC50 (MGC-803 [3]) [µM]	IC50 (L02) [µM]	IC50 (PC-3) [µM]	IC50 (A549) [µM]	Activity (MGC-803 [4])	inhibition in vivo at 30 mg/kg (PLC-PRF-5) [%]	Activity (MGC-803 [5])	Activity (MGC-803 [6])	Activity (MGC-803 [7])	Activity (MGC-803 [8])
COc1cccc2c1C(=O)c1c(O)c3c(c(O)c1C2=O)C[C@@](O)(C(=O)CO)C[C@@H]3O[C@H]1C[C@H](N)[C@@H](O)[C@H](C)O1 [EPIRUBICIN]	67.2	Active	Non-Toxic	1.12	2.01	1.2	2.1	2.31	0.82	–	–	–	–	–	–
COc1ccc(/C=C/c2nc(NCCCN(C)C)c3ccccc3n2)cc1	–	–	–	20.3	15.3	18.3	25.3	16.3	24.8	inactive	60	inactive	inactive	inactive	inactive
CN(C)CCNc1nc(/C=C/c2ccc([N+](=O)[O-])cc2)nc2ccccc12	–	–	–	8.95	15.7	14.4	18	51.1	33.9	–	–	–	–	–	–
CN(C)CCNc1nc(/C=C/c2ccc3c(c2)OCO3)nc2ccccc12	–	–	–	66.4	> 100	> 100	57.8	> 100	> 100	–	–	–	–	–	–
COc1ccc(/C=C/c2nc(NCCCN(C)C)c3cc(Cl)ccc3n2)cc1OC	–	–	–	> 100	> 100	> 100	> 100	> 100	> 100	–	–	–	–	–	–
O=[N+]([O-])c1ccc(/C=C/c2nc(NCCN3CCCCC3)c3cc(Cl)ccc3n2)cc1	–	–	–	34.3	> 100	20	> 100	> 100	41.1	–	–	–	–	–	–
CCN(CC)CCNc1nc(/C=C/c2ccc(OC)c(OC)c2)nc2ccc(Cl)cc12	–	–	–	12.2	> 100	16.8	91.2	> 100	> 100	–	–	–	–	–	–
